GPR7 antag – GPR7 receptor antagonists, primary screen, cell-based, fluorescence, single concentration | GPR7-expressing cells, fluorescence antagonist assay | inhibition, % at 4.4 µM | 290,000 tested, 1.1% active | Neuropeptides B/W receptor type 1 (Homo sapiens), P48145 | AID 1861, 2009; in the data active = inhibition above about 16%, passing the limit was not always enough;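 also: cells stimulated with the agonist NPW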
CHO parental Ca – ATP-evoked calcium signal inhibitors, parental CHO, primary screen, counter-screen for OX1R antagonist project, cell-based, fluorescence, Fluo-8 calcium dye. parental CHO-K1, ATP-induced calcium, Fluo-8 fluorescence. inhibition, % at 5.6 µM. 330,000 tested, 0.63% active. AID 463079, 2010;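 active = inhibition above that plate's mean sample inhibition plus 3 SD, cut at about 26% in these data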
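Test system: untransfected parental CHO cell line. Compound: one dose, 5.6 µM nominal. Detection: intracellular calcium via Fluo-8 no-wash fluorescent dye. Measure: % inhibition. Benchmarks: ATP-challenged DMSO wells low, unchallenged DMSO wells high.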
OX1R antag-1 – OX1R (HCRTR1) antagonists, primary screen, fluorescence, CHO/OX1R cells, Fluo-8 calcium, orexin A; 330,000 tested, 0.43% active; Fluo-8 calcium fluorescence; AID 434989, 2010; Orexin/Hypocretin receptor type 1 (Homo sapiens), O43613; inhibition, % at 5 µM;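 active = inhibition above its plate's threshold, mean inhibition of all tested compounds on the plate plus 3 SD, cut at about 37% in these data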
TAAR1 agonist – human TAAR1 agonists, primary screen, Fluo-8 calcium fluorescence, CHO RD-HGA16 cells | Trace amine-associated receptor 1 (Homo sapiens), Q96RJ0 | vehicle wells 0%, saturating PEA agonist 100% | activation, % at 3 µM | 360,000 tested, 0.99% active | AID 624467, 2012;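 active = activation above the mean activation of all test compounds in the run plus 3 SD, cut at about 38% in these data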
Target sequence (Q96RJ0 whole entry, looked up): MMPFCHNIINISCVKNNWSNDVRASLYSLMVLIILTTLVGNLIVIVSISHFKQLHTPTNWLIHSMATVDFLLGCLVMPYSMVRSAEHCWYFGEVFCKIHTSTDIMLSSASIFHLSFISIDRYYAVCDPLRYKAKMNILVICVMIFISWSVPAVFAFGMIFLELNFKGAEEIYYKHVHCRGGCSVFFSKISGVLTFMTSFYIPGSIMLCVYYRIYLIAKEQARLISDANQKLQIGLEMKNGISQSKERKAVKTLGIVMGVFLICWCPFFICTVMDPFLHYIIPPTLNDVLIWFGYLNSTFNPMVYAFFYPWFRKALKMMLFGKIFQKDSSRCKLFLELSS
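Assay system – CHO-derived RD-HGA16 cells with stable Gα16 and human TAAR1 · Compound dosing – one-point dosing at 3 µM (nominal) · Incubation – 17-24 h seeding, 75 min 37 °C dye, 30 min RT · Measured by – kinetic Fluo-8 calcium fluorescence · Control set – DMSO vehicle as 0%, PEA at EC100 as 100% · Repeats – single well for each compound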
TAAR1 antag – human TAAR1 antagonists, primary screen, Fluo-8 calcium fluorescence, CHO RD-HGA16 cells; inhibition, % at 3 µM; Trace amine-associated receptor 1 (Homo sapiens), Q96RJ0; antagonist; 360,000 tested, 1.5% active;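 active = inhibition above a per-plate cutoff, the mean inhibition of test compounds on that plate plus 3 SD, cut at about 49% in these data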
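Assay system: CHO-derived RD-HGA16 cells stably expressing human TAAR1 plus Gα16. Timing: 140 s kinetic read after compound, 140 s after agonist. Technique: kinetic Fluo-8 calcium fluorescence measurement. Measure: % inhibition of agonist calcium response.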
OX1R antag-2 – antagonists of human orexin 1 receptor (OX1R); Orexin/Hypocretin receptor type 1 (Homo sapiens), O43613; OX1R-expressing cells, FRET antagonist read-out; inhibition, % at 6.6 µM; 330,000 tested, 1.8% active; in the data active = inhibition mostly above about 38%, no sharp cut-off; inactive = mostly below about 40%
nonsel antag count – nonselective antagonists in TAAR1 counter-screen cells, counter-screen for hTAAR1 antagonist project, cell-based, fluorescence, calcium; shares compounds with TAAR1 antag; counterscreen cell line, antagonist mode; inhibition, % at 3 µM; 2,400 tested, 77% active; AID 651780, 2012; in the data active = inhibition above about 22%;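 also: CHO-Ga16 host cells stimulated with ATP at an EC80 level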
TAAR1 ant conf – human TAAR1 antagonists, retest of hits, confirmation, cell-based, fluorescence | 2,400 tested, 40% active | AID 651785, 2012 | shares compounds with TAAR1 antag | TAAR1-expressing cells, fluorescence antagonist read-out | inhibition, % at 3 µM; in the data active = inhibition above about 49%;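 also: CHO-Ga16 host cells challenged with agonist PEA near its EC80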
Ga16 nonsel ag – calcium activation in Ga16-expressing cells, counter-screen for TAAR1 antagonist project, cell-based, fluorescence; shares compounds with TAAR1 antag; activation, % at 3 µM; 2,400 tested, 18% active; agonist counterscreen; AID 651953, 2012; in the data active = activation above about 12%
TAAR1 ag counter – TAAR1 activation by candidate antagonists – cell-based, fluorescence, counter-screen for TAAR1 antagonist project; shares compounds with TAAR1 antag; hTAAR1 cell line, agonist mode; activation, % at 3 µM; 2,400 tested, 2% active; AID 651955, 2012; in the data active = activation above about 37%;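 also: CHO cells stably expressing TAAR1 with calcium dye readout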
Hits are given with their value; - = inactive; . = not tested or not shown. Only some compounds are listed: those with a hit (about 4.5% of all), similar ones and a draw of the others.

SMILES	GPR7 antag	CHO parental Ca	OX1R antag-1	TAAR1 agonist	TAAR1 antag	OX1R antag-2	nonsel antag count	TAAR1 ant conf	Ga16 nonsel ag	TAAR1 ag counter
CCCn1c(NC(=O)c2ccc(Cl)c(S(=O)(=O)N3CCCC3)c2)nc2ccccc21	-	-	-	-	57	-	38	-	-	-
O=C(Nc1ccc2c(c1)CCCN2C(=O)c1cccs1)c1cccc(F)c1	-	-	-	-	69	-	29	-	-	-
C[C@H](NC(=O)C1CC(=O)N(c2ccc3c(c2)OCCO3)C1)C(=O)N1CCCCC1 (stereo partly drawn)	-	-	-	-	-	-	.	.	.	.
Cc1nnc(N/N=C/c2ccc(Br)cc2)n1N	-	-	-	-	-	-	.	.	.	.
Cc1cccc(C)c1NC(=O)C(c1ccncc1)n1c(=O)c(-c2ccccc2)nc2ccccc21 (stereo not drawn)	.	.	.	-	-	.	.	.	.	.
CC1CCCN(CCCNC(=O)C2CCCN(c3ncnc4c3nc3n4CCCCC3)C2)C1 (stereo not drawn)	-	-	-	-	-	-	.	.	.	.
COc1ccc(Cl)cc1C(=O)Nc1ccc(NC(C)=O)cc1	-	-	-	-	-	-	.	.	.	.
CCOc1ccc2[nH]c(=O)c(CN(Cc3cccs3)Cc3nnnn3C(C)(C)CC)cc2c1	-	-	-	-	55	-	-	-	-	-
COc1ccc(-c2cc(C(=O)N(C)Cc3ccccc3F)c3ccccc3n2)cc1OC	-	-	-	-	77.9	-	28.3	-	-	-
COc1cccc(-c2nn(C)c3sc(C(=O)N4CCOCC4)cc23)c1	-	-	-	-	-	-	.	.	.	.
CCOC(=O)Cn1c(=O)n(Cc2ccco2)c(=O)c2ccc(C(=O)NC3CCCC3)cc21	-	-	-	-	-	-	.	.	.	.
O=C(O)C1C2C=CC(C2)C1C(=O)NCCCN1CCOCC1 (stereo not drawn)	-	-	-	-	-	-	.	.	.	.
CC1CCCC(C)N1C(=O)CSc1nc(N)c(-c2ccccc2)c(=O)[nH]1 (stereo not drawn)	-	-	-	-	-	-	.	.	.	.
CC(C)(C)OC(=O)N1CCC(NC(=O)c2nc[nH]c2C(=O)NCC(=O)OCc2ccccc2)CC1	-	-	-	-	69.9	-	31.1	59.2	-	-
NC(=O)NC(CCC(=O)O)C(=O)O (stereo not drawn)	.	-	-	-	-	-	.	.	.	.
Cc1cc(C)c(C#N)c(SCc2ccccc2)n1	-	-	-	-	-	-	.	.	.	.
O=C(Nc1cccnc1)c1sc(Nc2ccccc2)nc1-c1ccccc1	-	-	-	-	58.6	-	34.4	-	-	-
COc1ccc(N(C)S(=O)(=O)c2cccc(C(=O)Nc3cccc(C(=O)NC4CC4)c3)c2)cc1	.	-	-	-	61	-	-	-	-	-
CCOC(=O)C1(Cc2cccc(F)c2)CCN(C(=O)C2CCC2)CC1	-	-	-	-	104.9	-	-	-	-	-
O=C(COc1ccccc1)Nc1ccncc1	-	-	-	-	-	-	.	.	.	.
CN(CC(=O)Nc1ccc(F)cc1)C(=O)c1cc(-c2cccs2)nn1-c1ccccc1	.	.	.	-	69	.	28	-	-	-
O=S(=O)(c1cccc(F)c1)N1CCN(c2nc(-c3cccnc3)nc3ccccc23)CC1	.	-	-	-	61	-	24	54	-	-

Assay outcomes (PubChem)
